Source: PubChem BioAssay AID504667 (Broad Institute, 2011)
Values joined by “and” are separate entries in the source; they are usually repeats but may differ in a detail not shown here. Equal entries are not always repeated. Inconclusive results are not listed. Active and inactive are the calls of the source.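 The calls were made as follows: active = signal drops with a fitted half-maximal dose within ten times the top tested dose, in every replicate test; inconclusive = replicate tests disagree, or flat partial drop, or poor fit; inactive = the rest, including effects in the wrong direction.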

Test system: HMLE_shECad viability, CellTiter-Glo luminescence, 72 h
Assay: growth inhibition of breast cancer stem-like cells, dose response, cell-based, HMLE_shECad, CellTiter-Glo luminescence, dry powder, set 6 (AID 504667)
Conditions: not given
Procedure, shortened: (§1)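 Material: HMLE_shECad cells, stable E-cadherin knockdown, EMT-induced, CSC-like. Input: 2000 HMLE_shECad cells per well. Medium: serum-free CSC medium for cell seeding and exposure. Incubation: cell adherence ≥4 h at 37 °C, 5% CO2, compound exposure ~70-74 h. Technique: CellTiter-Glo luminescence.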

First: Cc1csc(NC(=O)c2ccc(COc3cccc(Cl)c3)o2)n1
Second: Cc1csc(NC(=O)c2ccc(COc3cccc(F)c3)o2)n1
The AC50 of the first is 6.5-fold lower: 0.5 µM for the first, 3.25 µM for the second.

First: Cc1csc(NC(=O)c2ccc(COC3CCCCC3)o2)n1
Second: Cc1csc(NC(=O)c2ccc(COC3CCCC3)o2)n1
The AC50 of the first is 2.1-fold lower: 13.6 µM for the first, 28.3 µM for the second.

First: CC(C)c1ccc(/C=C/C(=O)NC2=NCCS2)cc1
Second: CC(C)Cc1ccc(/C=C/C(=O)NC2=NCCS2)cc1
The AC50 of the first is 8.4-fold higher: 3.23 µM for the first, 0.386 µM for the second.

First: Cc1csc(NC(=O)c2ccc(COc3cc(Cl)ccc3Cl)o2)n1
Second: COc1ccc(Cl)c(OCc2ccc(C(=O)Nc3nc(C)cs3)o2)c1
The AC50 of the first is 3.3-fold lower: 0.024 µM for the first, 0.08 µM for the second.

`Cc1cc(Br)ccc1OCC(=O)N/N=C/c1ccc[nH]1` and `O=C(COc1ccc(Cl)cc1Cl)N/N=C/c1ccc[nH]1` are within 1.5-fold of each other in AC50: 3.22 µM for the first, 3.8 µM for the second.

Going from `Cc1csc(NC(=O)c2ccc(COc3ccccc3F)o2)n1` to `Cc1csc(NC(=O)c2ccc(COc3ccccc3S(C)(=O)=O)o2)n1`, the AC50 rises from 0.007 µM to 20.9 µM (3000-fold).

First: Cc1cc(C)c(OCC(=O)N/N=C/c2ccc[nH]2)c(C)c1
Second: O=C(COc1c(Cl)cc(Cl)cc1Cl)N/N=C/c1ccc[nH]1
The AC50 of the first is 2.9-fold higher: 4.45 µM for the first, 1.51 µM for the second.

`Cc1csc(NC(=O)c2ccc(COc3cccc(OC(F)(F)F)c3)o2)n1` and `COc1cccc(OCc2ccc(C(=O)Nc3nc(C)cs3)o2)c1` are within 1.5-fold of each other in AC50: 0.162 µM for the first, 0.223 µM for the second.

Going from `Cc1csc(NC(=O)c2ccc(COc3ccccc3)o2)n1` to `N#Cc1csc(NC(=O)c2ccc(COc3ccccc3)o2)n1`, the AC50 rises from 1.05 µM to 13.7 µM (13-fold).

`Cc1csc(NC(=O)c2ccc(CNc3ccccn3)o2)n1` and `Cc1csc(NC(=O)c2ccc(COc3ccccn3)o2)n1` are within 1.5-fold of each other in AC50: 7.55 µM for the first, 9.4 µM for the second.

Going from `CC(C)c1ccc(/C=C/C(=O)Nc2cncs2)cc1` to `CC(C)c1ccc(/C=C/C(=O)N(C)C2=NCCS2)cc1`, the AC50 rises from 6.44 µM to 20.9 µM (3.2-fold).

Compared with `Cc1csc(NC(=O)c2ccc(COc3cccc(Oc4ccccc4)c3)o2)n1`, `CCOc1cccc(OCc2ccc(C(=O)Nc3nc(C)cs3)o2)c1` is 2.3-fold higher in AC50: 0.388 µM for the first, 0.896 µM for the second.

Going from `Cc1csc(NC(=O)c2ccc(COCc3ccccc3)o2)n1` to `Cc1csc(NC(=O)c2ccc(CCc3ccccc3)o2)n1`, the AC50 falls from 4.92 µM to 0.794 µM (6.2-fold).

Going from `O=C(Nc1nc(C(F)(F)F)cs1)c1ccc(COc2ccccc2)o1` to `Cc1ccc(OCc2ccc(C(=O)Nc3nc(C)cs3)o2)cc1`, the AC50 falls from 13.8 µM to 2.04 µM (6.8-fold).

Going from `Cc1csc(NC(=O)c2coc(COc3ccccc3)c2)n1` to `Cc1csc(NC(=O)c2ccoc2COc2ccccc2)n1`, the AC50 rises from 1.27 µM to 16.6 µM (13-fold).

Compared with `Cc1csc(NC(=O)c2ccc(CNc3ccccc3)o2)n1`, `Cc1csc(NCc2ccc(COc3ccccc3)o2)n1` is 76-fold higher in AC50: 0.38 µM for the first, 28.8 µM for the second.

Compared with `COc1ccc(/C=C/C(=O)NC2=NCCS2)c(OC)c1`, `CCc1ccc(/C=C/C(=O)NC2=NCCS2)cc1` is 4.5-fold lower in AC50: 10.4 µM for the first, 2.33 µM for the second.

Compared with `N#Cc1ccc(/C=C/C(=O)NC2=NCCS2)cc1`, `COc1ccc(OCc2ccc(C(=O)Nc3nc(C)cs3)o2)c(F)c1` is 7.3-fold lower in AC50: 24.6 µM for the first, 3.35 µM for the second.

In the case of `Cc1cccc(OCc2ccc(C(=O)Nc3nc(C)cs3)o2)c1`, the AC50 was 0.123 µM and 0.596 µM.

Test system: not listed separately
Assay: as above
Conditions: HMLE_shECad viability, CellTiter-Glo luminescence, 72 h; at 19.5 µM (top of the series)
Procedure, shortened: as §1

For `Cc1csc(NC(=O)c2ccc(COC(C)(C)C)o2)n1`, the activity change, negative = inhibition was -7.02% (inactive).
In the case of `CC(C)c1ccc(/C=C/C(=O)Nc2nc3ccccc3s2)cc1`, the activity change, negative = inhibition was -8.38% (inactive).
In the case of `COCc1ccc(C(=O)Nc2nc(C)cs2)o1`, the activity change, negative = inhibition was -7.05% (inactive).
With `CNC(=O)c1csc(NC(=O)c2ccc(COc3ccccc3)o2)n1` the activity change, negative = inhibition was -0.72% (inactive).
With `CC(C)NC(=O)c1ccc(COc2ccccc2)o1` the activity change, negative = inhibition was -15.6% (inactive).
With `O=C(Nc1nncs1)c1ccc(COc2ccccc2)o1` the activity change, negative = inhibition was -0.185% (inactive).
With `Cc1csc(NC(=O)c2ccc(COc3cccc(S(C)(=O)=O)c3)o2)n1` the activity change, negative = inhibition was -5.39% (inactive).
In the case of `C/C(=C\C(=O)NC1=NCCS1)c1ccc(CC(C)C)cc1`, the activity change, negative = inhibition was -2.19% (inactive).
With `CCN(CC)C(=O)c1ccc(COc2ccccc2)o1` the activity change, negative = inhibition was -1.82% (inactive).

Same assay, conditions: HMLE_shECad viability, CellTiter-Glo luminescence, 72 h; at 30 µM (top of the series)

For `COc1ccc2nc(NC(=O)c3ccc(COc4ccccc4)o3)sc2c1`, the activity change, negative = inhibition was -14.7% (inactive).
In the case of `COc1ccc(OC)c2sc(NC(=O)c3ccc(COc4ccccc4)o3)nc12`, the activity change, negative = inhibition was -5.85% (inactive).
With `Cc1ccc2cc(C(=O)NC3=NCCS3)n(C)c2c1` the activity change, negative = inhibition was -5.01% (inactive).
For `O=C(Nc1nc2cc(F)ccc2s1)c1ccc(COc2ccccc2)o1`, the activity change, negative = inhibition was -21.2% (inactive).
In the case of `Cc1csc(NC(=O)c2cocc2COc2ccccc2)n1`, the activity change, negative = inhibition was -3.35% (inactive).
